pEC50, pKd: −log10 of the molar value.

For orientation: pEC50 means the EC50 on a negative log10 scale, so that one unit is a factor of ten. In general, CC50 refers to the concentration at which the toxic effect on the cells reaches its halfway point. As a reminder, the pKd is the Kd on a negative log10 scale, so that one unit is a factor of ten.

The nature of data set [1]: Selectivity index, ratio of CC50 for human Huh7.5 cells to EC50 for HCV genotype 2a JFH-1 infected in human Huh7.5 cells. Type of data set: toxicity, cell-based. The following applies: read-out: Ratio CC50/EC50. The gist of the method: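 This is the CC50/EC50 ratio. CC50 came from MTT viability of mock-infected Huh7.5 cells. EC50 came from Renilla luciferase in Huh7.5 cells infected with JFH1-Luc (MOI 0.004) and read 3 days post-infection, with 3-fold serial compound dilutions. Both were run in parallel, in triplicate.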

Data set [2] in a line: Antiviral activity against recombinant HCV genotype 2a JFH-1 infected in human Huh7.5 cells after 3 days by renilla luciferase reporter gene assay. Type of data set: functional, cell-based, Hepatitis C virus subtype 2a. The following applies: Hepatitis C virus, JFH-1, Huh7.5, 72 h. In a few lines: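 Huh7.5 cells in DMEM with 10% FBS were infected with JFH1-Luc reporter virus at MOI 0.004 for 5 h at 37 °C while exposed to 3-fold serial dilutions of compound. On day 3 post-infection, the cells were lysed and Renilla luciferase activity was read. EC50 was calculated from the signal. Run in triplicate.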
For orientation: In a reporter assay the amount or activity of a reporter protein is the signal.

A short description of data set [3]: Cytotoxicity against human Huh7.5 cells assessed as reduction in cell viability after 3 days by MTT assay. Type of data set: cell-based. The following applies: time 3 day. In a few lines:
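Huh7.5 cells were mock-infected and then treated with increasing concentrations of compound (3-fold serial dilutions), in parallel with the antiviral plates. Viability was measured by MTT assay and CC50 was derived. Run in triplicate.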
(In general: Formazan colour is commonly taken as a measure of viable cells.)

Data set [4] has as its target Peptidyl-prolyl cis-trans isomerase A (Homo sapiens, UniProt P62937). Kind of data set: Binding affinity to Cyclophilin A (unknown origin) by surface plasmon resonance analysis. The gist of the method: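 SPR was used. CypA was immobilized by EDC/NHS activation, diluted in 10 mM sodium acetate pH 6.0, then quenched with 1 M ethanolamine pH 8.5. A protein-free reference channel was used. Running buffer was PBS with 5% DMSO at 30 µL/min, with 3 min association and 4 min dissociation. Regeneration used 50 mM NaOH. KD came from kinetic fitting.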

Chain of Peptidyl-prolyl cis-trans isomerase A (P62937 whole entry): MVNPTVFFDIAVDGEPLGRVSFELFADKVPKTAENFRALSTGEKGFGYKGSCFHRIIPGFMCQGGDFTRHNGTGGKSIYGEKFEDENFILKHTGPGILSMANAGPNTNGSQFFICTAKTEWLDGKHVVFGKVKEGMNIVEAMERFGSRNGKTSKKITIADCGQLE

For `COc1cc(C(C(=O)NC2CCCCC2)N(C(=O)Cc2c[nH]c3ccccc23)c2ccc(C(C)C)cc2)cc(OC)c1OC` (centres undefined), the selectivity ratio in data set [1] was more than 19.2. For the same compound, in data set [2], the pEC50 was 5.28. The CC50 at 72 h in data set [3] is more than 100 µM.

With `COc1ccc(N(C(=O)Cc2c[nH]c3ccccc23)C(C(=O)NC2CCCCC2)c2cc(OC)c(OC)c(OC)c2)cc1` (centres undefined), the selectivity ratio in data set [1] was 9. Besides, the negative-log EC50 (pEC50) in data set [2] was 5.30. For the same compound, in data set [3], the CC50 at 72 h is 44.8 µM.

On to `COc1cc(C(C(=O)NC2CCCCC2)N(C(=O)c2cc3ccccc3[nH]2)c2ccc(C(C)C)cc2)cc(OC)c1OC` (centres undefined), for which the selectivity ratio in data set [1] is 9.7. Also, the negative logarithm of the EC50 (pEC50) in data set [2] is 5.70. Besides, the CC50 at 72 h in data set [3] amounted to 19.4 µM.

With `COc1ccc(C(C(=O)NC2CCCCC2)N(C(=O)Cc2c[nH]c3ccccc23)C2CCCCC2)cc1OC` (centres undefined), the pEC50 in data set [2] is less than 4.84. The CC50 at 72 h in data set [3] was found to be 14.6 µM.

On to `COc1ccc(C(C(=O)NC2CCCCC2)N(C(=O)Cc2c[nH]c3ccccc23)c2ccc(C(C)C)cc2)c(OC)c1OC` (centres undefined), for which the negative-log EC50 (pEC50) in data set [2] is less than 5.23. Further, the CC50 at 72 h in data set [3] is 5.9 µM.

In the case of `COc1cc(C(C(=O)NC(C)(C)C)N(C(=O)Cc2c[nH]c3ccccc23)c2ccc(C(C)C)cc2)cc(OC)c1OC` (centres undefined), the selectivity ratio in data set [1] turned out to be 2.3. The negative logarithm of the EC50 (pEC50) in data set [2] is 5.20. Also, in data set [3], the half-maximal cytotoxic concentration (CC50) at 72 h was determined as 13.9 µM.

In the case of `COc1ccc(C(C(=O)NC2CCCCC2)N(C(=O)Cc2c[nH]c3ccccc23)c2ccc(C(C)C)cc2)cc1OC` (centres undefined), the selectivity ratio in data set [1] was determined as 3.5. Also, the negative-log EC50 (pEC50) in data set [2] was 5.70. In data set [3], the 50% cytotoxic concentration (CC50) at 72 h turned out to be 6.9 µM.

With `COc1ccc(Cn2cc(CC(=O)N(c3ccccc3)C(C(=O)NC3CCCCC3)c3ccccc3)c3ccccc32)cc1` (centres undefined), the pEC50 in data set [2] is less than 4.61. The 50% cytotoxic concentration (CC50) at 72 h in data set [3] was determined as 24.4 µM.

Take `COc1ccc(N(C(=O)Cc2c[nH]c3ccccc23)C(C(=O)NC2CCCCC2)c2cc(OC)c(OC)c(OC)c2)cc1OC` (centres undefined): in data set [1], the selectivity ratio came out at 5.5. In addition, the negative-log EC50 (pEC50) in data set [2] was 4.99. Further, in data set [3], the cytotoxic concentration (CC50) at 72 h was determined as 56.7 µM.

As to `COc1ccc(C(C(=O)NC2CCCCC2)N(C(=O)Cc2c[nH]c3ccccc23)c2ccccc2)c(OC)c1OC` (centres undefined), the pEC50 in data set [2] is less than 4.73. Besides, in data set [3], the CC50 at 72 h was determined as 18.8 µM.

Turning to `COc1cc(C(C(=O)NC2CCCCC2)N(C(=O)Cc2c[nH]c3ccccc23)c2cccc3ccccc23)cc(OC)c1OC` (centres undefined), in data set [1], the selectivity ratio worked out at 3.4. For the same compound, the pEC50 in data set [2] was 5.03. Also, in data set [3], the CC50 at 72 h worked out at 33.2 µM.

With `COc1ccc(CCN(C(=O)Cc2c[nH]c3ccccc23)C(C(=O)NC2CCCCC2)c2cc(OC)c(OC)c(OC)c2)cc1OC` (centres undefined), the selectivity ratio in data set [1] was more than 18.9. Besides, in data set [4], the pKd is 5.44. For the same compound, in data set [2], the pEC50 is 5.28. Further, the CC50 at 72 h in data set [3] is more than 100 µM.

Take `COc1cc(C(C(=O)NC(C)(C)C)N(C(=O)c2cc3ccccc3[nH]2)c2ccc(C(C)C)cc2)cc(OC)c1OC` (centres undefined): the selectivity ratio in data set [1] came to 6.2. For the same compound, the pEC50 in data set [2] is 5.23. The 50% cytotoxic concentration (CC50) at 72 h in data set [3] came to 36.7 µM.

Regarding `COc1ccc(N(C(=O)Cc2c[nH]c3ccccc23)C(C(=O)NC2CCCCC2)c2ccc(OC)c(OC)c2)cc1` (centres undefined), the selectivity ratio in data set [1] was determined as 8.6. Also, the pEC50 in data set [2] was 5.42. Further, in data set [3], the CC50 at 72 h is 32.7 µM.

Take `COc1ccc(C(C(=O)NC2CCCCC2)N(CC(OC)OC)C(=O)Cc2c[nH]c3ccccc23)cc1OC` (centres undefined): the negative-log EC50 (pEC50) in data set [2] was less than 4.26. Moreover, the CC50 at 72 h in data set [3] came out at 54.5 µM.

On to `COc1ccc(C(C(=O)NC2CCCCC2)N(C(=O)Cc2c[nH]c3ccccc23)c2ccc(Br)cc2)c(OC)c1OC` (centres undefined), for which the negative logarithm of the EC50 (pEC50) in data set [2] is less than 5.14. Also, in data set [3], the CC50 at 72 h was found to be 7.2 µM.

On to `COc1ccc(C(C(=O)NC2CCCCC2)N(C(=O)Cc2c[nH]c3ccccc23)c2ccc(OC)c(OC)c2)cc1OC` (centres undefined), for which the selectivity ratio in data set [1] is 10.5. Besides, in data set [2], the negative-log EC50 (pEC50) was 5.28. Further, the CC50 at 72 h in data set [3] was found to be 55.3 µM.

For the compound `NC(=O)c1ncn([C@@H]2O[C@H](CO)[C@@H](O)[C@H]2O)n1` [RIBAVIRIN], the selectivity ratio in data set [1] is more than 6.1. Also, the negative logarithm of the EC50 (pEC50) in data set [2] was less than 4.00. Besides, the CC50 at 72 h in data set [3] stood at 16.3 µM.

The record behind these values is ChEMBL document CHEMBL4680152, “Molecular design, synthesis, and biological evaluation of bisamide derivatives as cyclophilin A inhibitors for HCV treatment” (Eur J Med Chem, 2020).
